Positions of bridges follow the written chain, without caps; N, C: chain ends. Non-standard residues stand in square brackets, D forms with d. Residues, ends and D or L forms follow the SMILES beside them. Tic = O=C(O)[C@@H]1Cc2ccccc2CN1; Pen = CC(C)(S)[C@H](N)C(=O)O

Test [1] concerns the target Opioid receptors; mu & delta (Rattus norvegicus) (UniProt P33533+P33535). The test can be described thus: Ratio of selective binding affinity of mu receptor to that of delta opioid receptor. The format is protein assay.
In the next test the target is Somatostatin receptor. Kind of test: Binding affinity in competition with [125I]- CGP-23996 in somatostatin receptor binding to rat brain membrane. The procedure, abridged:
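Rat whole-brain membranes (adult male Sprague–Dawley) at 1.0% final tissue were incubated with 0.2 nM [125I]CGP 23,996 and analogues at 100–0.3 μM. Buffer was 50 mM Tris pH 7.4 with 2.0 mg/mL BSA, 20 μg/mL bacitracin and 5 mM MgCl2. Incubation ran 1 h at 37 °C and ended by rapid filtration through BSA-soaked GF/B filters.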

Test [2] in a line: Ratio of selective binding affinity of mu receptor to that of somatostatin receptor.

Opioid receptors; mu & delta (Rattus norvegicus), sequence (P33533 whole entry, looked up): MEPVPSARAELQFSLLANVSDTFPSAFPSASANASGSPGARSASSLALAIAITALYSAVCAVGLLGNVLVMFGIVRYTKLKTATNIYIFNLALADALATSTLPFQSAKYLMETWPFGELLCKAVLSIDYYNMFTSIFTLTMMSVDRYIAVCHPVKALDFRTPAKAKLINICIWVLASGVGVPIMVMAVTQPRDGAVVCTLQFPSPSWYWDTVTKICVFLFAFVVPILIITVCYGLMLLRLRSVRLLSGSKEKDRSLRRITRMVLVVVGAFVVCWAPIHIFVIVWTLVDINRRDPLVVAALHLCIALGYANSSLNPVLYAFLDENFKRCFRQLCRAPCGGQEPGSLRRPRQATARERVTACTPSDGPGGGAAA
Opioid receptors; mu & delta (Rattus norvegicus), sequence (P33535 whole entry, looked up): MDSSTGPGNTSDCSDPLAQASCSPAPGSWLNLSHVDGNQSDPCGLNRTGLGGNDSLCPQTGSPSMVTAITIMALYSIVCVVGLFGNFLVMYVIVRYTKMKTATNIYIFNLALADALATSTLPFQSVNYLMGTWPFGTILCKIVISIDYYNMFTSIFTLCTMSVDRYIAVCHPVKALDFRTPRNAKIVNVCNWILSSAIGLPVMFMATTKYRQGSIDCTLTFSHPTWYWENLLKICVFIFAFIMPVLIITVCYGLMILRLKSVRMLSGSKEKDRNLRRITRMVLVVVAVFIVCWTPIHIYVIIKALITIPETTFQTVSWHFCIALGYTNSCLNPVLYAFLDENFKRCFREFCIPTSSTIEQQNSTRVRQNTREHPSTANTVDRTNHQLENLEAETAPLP

A word on the IC50: it is the concentration that gives 50% inhibition. Read a low IC50 as inhibition by little substance. As to `CC(C)[C@H](NC(=O)[C@H]1NC(=O)[C@H]([C@@H](C)O)NC(=O)[C@H](CCCCN)NC(=O)[C@H](Cc2c[nH]c3ccccc23)NC(=O)[C@H](Cc2ccc(O)cc2)NC(=O)[C@@H](NC(=O)[C@H]2Cc3ccccc3CN2)CSSC1(C)C)C(N)=O`, the figures for the Ratio in test [1] and in test [2] were 46 and 43, respectively. On Somatostatin receptor, this compound gave an IC50 of 1.992 µM.

Regarding `C[C@@H](O)[C@H](NC(=O)[C@H]1NC(=O)[C@H]([C@@H](C)O)NC(=O)[C@H](CCCN=C(N)N)NC(=O)[C@H](Cc2c[nH]c3ccccc23)NC(=O)[C@H](Cc2ccc(O)cc2)NC(=O)[C@@H](NC(=O)[C@@H]2Cc3ccccc3CN2)CSSC1(C)C)C(N)=O` (H-[Tic]CYWRT[Pen]T-NH2; disulfide 2-7), the Ratio stood at 1060 in test [1] and 28600 in test [2]. The compound further registered an IC50 at Somatostatin receptor of 34.336 µM.

Consider `C[C@@H](O)[C@@H]1NC(=O)[C@H](CCCCN)NC(=O)C(Cc2c[nH]c3ccccc23)NC(=O)[C@H](Cc2ccc(O)cc2)NC(=O)[C@@H](NC(=O)[C@H](N)Cc2ccccc2)CSSC(C)(C)[C@@H](C(=O)N[C@@H](CC(N)=O)C(N)=O)NC1=O` (stereo in doubt), for which the Ratio was more than 77 in test [1] and 6.3 in test [2].

With `C[C@@H](O)[C@H](NC(=O)[C@H]1NC(=O)[C@H](CCCCN)NC(=O)C(Cc2c[nH]c3ccccc23)NC(=O)[C@@H](Cc2ccc(O)cc2)NC(=O)[C@@H](NC(=O)[C@H]2Cc3ccccc3CN2)CSSC1(C)C)C(N)=O` (stereo in doubt), the Ratio was more than 1 in test [1] and 1.5 in test [2].

Regarding `C[C@@H](O)[C@@H]1NC(=O)[C@H](CCCCN)NC(=O)C(Cc2c[nH]c3ccccc23)NC(=O)[C@H](Cc2ccc(O)cc2)NC(=O)[C@@H](NC(=O)[C@H](N)Cc2ccccc2)CSSC(C)(C)[C@@H](C(N)=O)NC1=O` (stereo in doubt), the Ratio in test [1] is more than 87; in test [2] it was 17.

In the case of `C[C@@H](O)[C@@H]1NC(=O)[C@H](CCCN)NC(=O)C(Cc2c[nH]c3ccccc23)NC(=O)[C@H](Cc2ccc(O)cc2)NC(=O)[C@@H](NC(=O)[C@H](N)Cc2ccccc2)CSSC(C)(C)[C@@H](C(N)=O)NC1=O` (stereo in doubt), the values for the Ratio in test [1] and in test [2] were more than 53 and 253, respectively.

Consider `C[C@@H](O)[C@@H]1NC(=O)[C@H](CCCCN)NC(=O)C(Cc2c[nH]c3ccccc23)NC(=O)[C@H](Cc2ccc(O)cc2)NC(=O)[C@@H](NC(=O)[C@H](N)Cc2ccccc2)CSSC(C)(C)[C@@H](C(=O)N[C@@H](CC(=O)O)C(N)=O)NC1=O` (stereo in doubt), for which the Ratio in test [1] is more than 2.9; in test [2], 2.4.

Take `CN[C@H](Cc1ccccc1)C(=O)N[C@H]1CSSC(C)(C)[C@@H](C(=O)N[C@H](C(N)=O)[C@@H](C)O)NC(=O)[C@H]([C@@H](C)O)NC(=O)[C@H](CCCN)NC(=O)C(Cc2c[nH]c3ccccc23)NC(=O)[C@H](Cc2ccc(O)cc2)NC1=O` (stereo in doubt): the values for the Ratio in test [1] and in test [2] were more than 35 and 28, respectively.

For `C[C@@H](O)[C@H](NC(=O)[C@H]1NC(=O)[C@H]([C@@H](C)O)NC(=O)[C@H](CCCCN)NC(=O)C(Cc2c[nH]c3ccccc23)NC(=O)[C@@H](Cc2ccc(O)cc2)NC(=O)[C@@H](NC(=O)[C@H]2Cc3ccccc3CN2)CSSC1(C)C)C(N)=O` (stereo in doubt), the Ratio in test [1] was 7770; in test [2], 791.

In the case of `C[C@@H](O)[C@@H]1NC(=O)[C@H](CCCCN)NC(=O)C(Cc2c[nH]c3ccccc23)NC(=O)[C@H](Cc2ccc(O)cc2)NC(=O)[C@@H](NC(=O)[C@H](N)Cc2ccccc2)CSSC(C)(C)[C@@H](C(=O)N[C@@H](CO)C(N)=O)NC1=O` (stereo in doubt), the Ratio in test [1] was more than 490; in test [2], 94.

In the case of `C[C@@H](O)[C@@H]1NC(=O)[C@H](CCCCN)NC(=O)C(Cc2c[nH]c3ccccc23)NC(=O)[C@H](Cc2ccc(O)cc2)NC(=O)[C@@H](NC(=O)[C@H]2Cc3ccccc3CN2)CSSC(C)(C)[C@@H](C(=O)N[C@@H](CO)C(N)=O)NC1=O` (stereo in doubt), the figures for the Ratio in test [1] and in test [2] were 491 and 192, respectively.

Source of the values: ChEMBL document CHEMBL1124009 (J Med Chem, 1988).
